# From ChEMBL document CHEMBL3352233, “N-[6-(4-butanoyl-5-methyl-1H-pyrazol-1-yl)pyridazin-3-yl]-5-chloro-1-[2-(4-methylpiperazin-1-yl)-2-oxoethyl]-1H-indole-3-carboxamide (SAR216471), a novel intravenous and oral, reversible, and directly acting P2Y12 antagonist” (J Med Chem, 2014)
# Active and inactive are the calls of the source. The calls are words filed in the database; no cut-off is given here.
# Test system: not listed separately
# Assay: Metabolic stability in rat liver microsomes assessed as compound metabolism after 20 mins incubation in presence of 1 mM NADPH
# Format: ADME
# Conditions: liver microsomes, read-out: Drug metabolism
# Method in brief: (§1)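 Hepatic microsomal fractions are incubated with compound for 20 min with 1 mM NADPH. Result is reported as % metabolized, i.e. 100 minus % unchanged compound.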
row,metabolised at 20 min [%],Structure (SMILES)
1,14,CCCC(=O)c1cnn(-c2ccc(NC(=O)c3cn(CC(=O)N4CCN(C)CC4)c4ccc(C(F)(F)F)cc34)cc2)c1C
2,27,CCCC(=O)c1cnn(-c2ccc(NC(=O)c3cn(CC(=O)N4CCN(CC(F)F)CC4)c4ccc(C)cc34)cc2)c1C
3,7,CCCC(=O)c1cnn(-c2ccc(NC(=O)c3cn(CC(=O)N4CCN(CC(=O)N(C)C)CC4)c4ccc(Cl)cc34)cc2)c1C
4,52,CCCC(=O)c1cnn(-c2ccc(NC(=O)c3cn(CC(=O)N4CCN(C)CC4)c4cc(C)c(C)cc34)cc2)c1C.Cl
5,45,CCCC(=O)c1cnn(-c2ccc(NC(=O)c3cn(CC(=O)N4CCN(C)C(C)C4)c4ccc(C)cc34)cc2)c1C (centres undefined)
6,32,CCCC(=O)c1cnn(-c2ccc(NC(=O)c3cn(CC(=O)N4CCN(CCOC)CC4)c4ccc(C)cc34)cc2)c1C
7,31,CCCC(=O)c1cnn(-c2ccc(NC(=O)c3cn(CC(=O)N4CCN(Cc5cc(C)on5)CC4)c4ccc(Cl)cc34)cc2)c1C
8,17,CCCC(=O)c1cnn(-c2ccc(NC(=O)c3cn(CC(=O)N4CCN(CCO)CC4)c4ccc(C)cc34)cc2)c1C

row,Structure (SMILES),metabolised at 20 min [%]
1,CCCC(=O)c1cnn([C@H]2CC[C@H](NC(=O)c3cn(CC(=O)N4CCN(C)CC4)c4ccc(Cl)cc34)CC2)c1C,32
2,CCCC(=O)c1cnn(-c2ccc(NC(=O)c3cn(CC(=O)N4CCN(CCOC)CC4)c4ccc(Cl)cc34)cc2)c1C,11

# Test system: not listed separately
# Assay: Metabolic stability in human liver microsomes assessed as compound metabolism after 20 mins incubation in presence of 1 mM NADPH
# Format: ADME
# Conditions: liver microsomes, read-out: Drug metabolism
# Method in brief: as §1
row,metabolised at 20 min [%],Structure (SMILES)
1,15,CCCC(=O)c1cnn(-c2ccc(NC(=O)c3cn(CC(=O)N4CCN(C)CC4)c4ccc(C(F)(F)F)cc34)cc2)c1C
2,64,CCCC(=O)c1cnn(-c2ccc(NC(=O)c3cn(CC(=O)N4CCN(CC(F)F)CC4)c4ccc(C)cc34)cc2)c1C
3,28,CCCC(=O)c1cnn(-c2ccc(NC(=O)c3cn(CC(=O)N4CCN(CC(=O)N(C)C)CC4)c4ccc(Cl)cc34)cc2)c1C
4,50,CCCC(=O)c1cnn(-c2ccc(NC(=O)c3cn(CC(=O)N4CCN(C)CC4)c4cc(C)c(C)cc34)cc2)c1C.Cl
5,65,CCCC(=O)c1cnn(-c2ccc(NC(=O)c3cn(CC(=O)N4CCN(C)C(C)C4)c4ccc(C)cc34)cc2)c1C (centres undefined)
6,53,CCCC(=O)c1cnn(-c2ccc(NC(=O)c3cn(CC(=O)N4CCN(CCOC)CC4)c4ccc(C)cc34)cc2)c1C
7,87,CCCC(=O)c1cnn(-c2ccc(NC(=O)c3cn(CC(=O)N4CCN(Cc5cc(C)on5)CC4)c4ccc(Cl)cc34)cc2)c1C
8,16,CCCC(=O)c1cnn(-c2ccc(NC(=O)c3cn(CC(=O)N4CCN(CCO)CC4)c4ccc(C)cc34)cc2)c1C

row,Structure (SMILES),metabolised at 20 min [%]
1,CCCC(=O)c1cnn([C@H]2CC[C@H](NC(=O)c3cn(CC(=O)N4CCN(C)CC4)c4ccc(Cl)cc34)CC2)c1C,73
2,CCCC(=O)c1cnn(-c2ccc(NC(=O)c3cn(CC(=O)N4CCN(CCOC)CC4)c4ccc(Cl)cc34)cc2)c1C,47

# Test system: not listed separately
# Assay: Permeability across human Caco2 cells
# Format: ADME, cell-based
# Conditions: Caco-2, read-out: permeability
# Method in brief: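 Permeation is measured across a Caco2 cell monolayer and reported in 10⁻⁷ cm·s⁻¹.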
row,Papp [×10⁻⁶ cm/s],Structure (SMILES)
1,0.9,CCCC(=O)c1cnn(-c2ccc(NC(=O)c3cn(CC(=O)N4CCN(C)CC4)c4ccc(C(F)(F)F)cc34)cc2)c1C
2,9.3,CCCC(=O)c1cnn(-c2ccc(NC(=O)c3cn(CC(=O)N4CCN(CC(F)F)CC4)c4ccc(C)cc34)cc2)c1C
3,5.9,CCCC(=O)c1cnn(-c2ccc(NC(=O)c3cn(CC(=O)N4CCN(C)CC4)c4cc(C)c(C)cc34)cc2)c1C.Cl
4,5.5,CCCC(=O)c1cnn(-c2ccc(NC(=O)c3cn(CC(=O)N4CCN(C)C(C)C4)c4ccc(C)cc34)cc2)c1C (centres undefined)
5,7.4,CCCC(=O)c1cnn(-c2ccc(NC(=O)c3cn(CC(=O)N4CCN(CCOC)CC4)c4ccc(C)cc34)cc2)c1C
6,0.6,CCCC(=O)c1cnn(-c2ccc(NC(=O)c3cn(CC(=O)N4CCN(Cc5cc(C)on5)CC4)c4ccc(Cl)cc34)cc2)c1C
7,0.2,CCCC(=O)c1cnn(-c2ccc(NC(=O)c3cn(CC(=O)N4CCN(CCO)CC4)c4ccc(C)cc34)cc2)c1C

row,Structure (SMILES),Papp [×10⁻⁶ cm/s]
1,CCCC(=O)c1cnn([C@H]2CC[C@H](NC(=O)c3cn(CC(=O)N4CCN(C)CC4)c4ccc(Cl)cc34)CC2)c1C,0.1
2,CCCC(=O)c1cnn(-c2ccc(NC(=O)c3cn(CC(=O)N4CCN(CCOC)CC4)c4ccc(Cl)cc34)cc2)c1C,4.3

# Test system: Hepatocyte
# Assay: Intrinsic metabolic clearance in human hepatocytes measured per 10^6 cells after 24 hrs
# Format: ADME, cell-based
# Conditions: not given
# Method in brief: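 Human hepatocytes incubated with compound for 24 h to measure in vitro metabolism. Clearance reported in mL·h⁻¹·(10⁶ hepatocytes)⁻¹.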
row,Structure (SMILES),CLH [mL/h]
1,CCCC(=O)c1cnn([C@H]2CC[C@H](NC(=O)c3cn(CC(=O)N4CCN(C)CC4)c4ccc(Cl)cc34)CC2)c1C,0.171

# Test system: Rattus norvegicus
# Assay: Ex vivo inhibition of platelet aggregation in Sprague-Dawley rat at 10 mg/kg, po after 6 hrs
# Format: functional
# Conditions: Rattus norvegicus, Sprague-Dawley, po, 6 h
# Method in brief: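 Time-course study in Sprague−Dawley rats after a 10 mg/kg oral dose in glucose/Cremophor/glycofurol vehicle. Aortic citrated blood is sampled at intervals over the hours after dosing. PRP is prepared at 300g for 5 min. ADP-induced aggregation is measured as the 6-min absorbance AUC and reported as % inhibition.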
row,Structure (SMILES),inhibition in vivo at 10 mg/kg [%]
1,CCCC(=O)c1cnn(-c2ccc(NC(=O)c3cn(CC(=O)N4CCN(Cc5cc(C)on5)CC4)c4ccc(Cl)cc34)cc2)c1C,60
2,CCCC(=O)c1cnn(-c2ccc(NC(=O)c3cn(CC(=O)N4CCN(CCOC)CC4)c4ccc(Cl)cc34)cc2)c1C,65

# Test system: Rattus norvegicus
# Assay: Ex vivo inhibition of platelet aggregation in Sprague-Dawley rat at 10 mg/kg, po after 2 hrs
# Format: functional
# Conditions: not given
# Method in brief: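 Male Sprague−Dawley rats (250−300 g), 6 per batch, are dosed by stomach tube at 10 mL/kg of a 1 mg/mL solution in 5% glucose water containing 5% Cremophor and 3% glycofurol. At 2 h, aortic blood is drawn into 3.8% citrate (1:9) under pentobarbital. PRP is prepared at 300g for 5 min. ADP aggregation is read as the 6-min absorbance AUC and expressed as % inhibition.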
row,Structure (SMILES),inhibition
1,CCCC(=O)c1cnn(-c2ccc(NC(=O)c3cn(CC(=O)N4CCN(CC(=O)N(C)C)CC4)c4ccc(Cl)cc34)cc2)c1C,inactive

# Same assay, conditions: Rattus norvegicus, Sprague-Dawley, po, 2 h
row,Structure (SMILES),inhibition in vivo at 10 mg/kg [%]
1,CCCC(=O)c1cnn(-c2ccc(NC(=O)c3cn(CC(=O)N4CCN(C)CC4)c4ccc(C(F)(F)F)cc34)cc2)c1C,26
2,CCCC(=O)c1cnn(-c2ccc(NC(=O)c3cn(CC(=O)N4CCN(C)CC4)c4cc(C)c(C)cc34)cc2)c1C.Cl,37
3,CCCC(=O)c1cnn(-c2ccc(NC(=O)c3cn(CC(=O)N4CCN(Cc5cc(C)on5)CC4)c4ccc(Cl)cc34)cc2)c1C,72
4,CCCC(=O)c1cnn(-c2ccc(NC(=O)c3cn(CC(=O)N4CCN(CCOC)CC4)c4ccc(Cl)cc34)cc2)c1C,68

# Test system: not listed separately
# Assay: Metabolic stability in mouse liver microsomes assessed as compound metabolism after 20 mins incubation in presence of 1 mM NADPH
# Format: ADME
# Conditions: read-out: Drug metabolism
# Method in brief: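 Compound incubated with mouse hepatic microsomal fractions for 20 min with 1 mM NADPH. Read-out is % metabolism, meaning 100 minus % unchanged compound.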
row,Structure (SMILES),metabolised at 20 min [%]
1,CCCC(=O)c1cnn([C@H]2CC[C@H](NC(=O)c3cn(CC(=O)N4CCN(C)CC4)c4ccc(Cl)cc34)CC2)c1C,11

# Biological target: P2Y purinoceptor 12 (Homo sapiens, UniProt Q9H244)
# Assay: Displacement of [33P]2MeS-ADP from P2Y12 receptor (unknown origin) transfected in CHO cells after 30 mins by scintillation counting analysis
# Format: cell-based
# Conditions: not given
# Method in brief: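 P2Y12-expressing CHO cells (35 × 10³/sample) in PBS with 1 mM EDTA and 0.2% BSA are exposed to compound for 30 min. [³³P]2-MeS-ADP (0.16 nM) is then added for 15 min at 20 °C, in triplicate. Filtration separates free from bound ligand, followed by scintillation counting. Nonspecific binding uses 1 mM unlabeled ADP. IC50 comes from a four-parameter logistic fit with asymptotes fixed at 0 and 100. n = 2.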
# Chain of P2Y purinoceptor 12 (Q9H244 whole entry): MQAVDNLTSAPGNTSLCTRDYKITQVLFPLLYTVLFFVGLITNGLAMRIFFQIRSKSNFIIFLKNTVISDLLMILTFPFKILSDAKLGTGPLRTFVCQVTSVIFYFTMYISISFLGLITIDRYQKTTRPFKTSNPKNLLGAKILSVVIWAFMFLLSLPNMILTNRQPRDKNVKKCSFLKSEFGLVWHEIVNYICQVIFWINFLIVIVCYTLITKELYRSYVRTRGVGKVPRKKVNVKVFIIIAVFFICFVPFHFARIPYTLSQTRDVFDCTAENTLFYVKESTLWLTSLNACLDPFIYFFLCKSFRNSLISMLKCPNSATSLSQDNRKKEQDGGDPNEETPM
row,IC50 [nM],Structure (SMILES)
1,50,CCCC(=O)c1cnn(-c2ccc(NC(=O)c3cn(CC(=O)N4CCN(C)CC4)c4ccc(C(F)(F)F)cc34)cc2)c1C
2,19,CCCC(=O)c1cnn(-c2ccc(NC(=O)c3cn(CC(=O)N4CCN(CC(F)F)CC4)c4ccc(C)cc34)cc2)c1C
3,11,CCCC(=O)c1cnn(-c2ccc(NC(=O)c3cn(CC(=O)N4CCN(CC(=O)N(C)C)CC4)c4ccc(Cl)cc34)cc2)c1C
4,39,CCCC(=O)c1cnn(-c2ccc(NC(=O)c3cn(CC(=O)N4CCN(C)CC4)c4cc(C)c(C)cc34)cc2)c1C.Cl
5,27,CCCC(=O)c1cnn(-c2ccc(NC(=O)c3cn(CC(=O)N4CCN(C)C(C)C4)c4ccc(C)cc34)cc2)c1C (centres undefined)
6,20,CCCC(=O)c1cnn(-c2ccc(NC(=O)c3cn(CC(=O)N4CCN(CCOC)CC4)c4ccc(C)cc34)cc2)c1C
7,11,CCCC(=O)c1cnn(-c2ccc(NC(=O)c3cn(CC(=O)N4CCN(Cc5cc(C)on5)CC4)c4ccc(Cl)cc34)cc2)c1C
8,41,CCCC(=O)c1cnn(-c2ccc(NC(=O)c3cn(CC(=O)N4CCN(CCO)CC4)c4ccc(C)cc34)cc2)c1C

row,Structure (SMILES),IC50 [nM]
1,CCCC(=O)c1cnn([C@H]2CC[C@H](NC(=O)c3cn(CC(=O)N4CCN(C)CC4)c4ccc(Cl)cc34)CC2)c1C,40
2,CCCC(=O)c1cnn(-c2ccc(NC(=O)c3cn(CC(=O)N4CCN(CCOC)CC4)c4ccc(Cl)cc34)cc2)c1C,15

# Test system: Hepatocyte
# Assay: Intrinsic metabolic clearance in human hepatocytes measured assessed as CYP3A4 contribution per 10^6 cells after 24 hrs
# Format: ADME, cell-based
# Conditions: not given
row,Structure (SMILES),Activity [%]
1,CCCC(=O)c1cnn([C@H]2CC[C@H](NC(=O)c3cn(CC(=O)N4CCN(C)CC4)c4ccc(Cl)cc34)CC2)c1C,64
